Test results published in ChEMBL document CHEMBL1129542, “trans-2-Aryl-N,N-dipropylcyclopropylamines: synthesis and interactions with 5-HT(1A) receptors” (J Med Chem, 1996).
Values belong to the compound of their own block, whether it stands above or below them.

Assays:
[1] = molecular target: T1, 5-hydroxytryptamine receptor 1A (Rattus norvegicus, UniProt P19327); experiment: In vitro binding affinity of compound towards 5-hydroxytryptamine 1A receptor was determined using [3H]8-OH-DPAT as radioligand; range=16-20
T1 sequence (P19327 whole entry): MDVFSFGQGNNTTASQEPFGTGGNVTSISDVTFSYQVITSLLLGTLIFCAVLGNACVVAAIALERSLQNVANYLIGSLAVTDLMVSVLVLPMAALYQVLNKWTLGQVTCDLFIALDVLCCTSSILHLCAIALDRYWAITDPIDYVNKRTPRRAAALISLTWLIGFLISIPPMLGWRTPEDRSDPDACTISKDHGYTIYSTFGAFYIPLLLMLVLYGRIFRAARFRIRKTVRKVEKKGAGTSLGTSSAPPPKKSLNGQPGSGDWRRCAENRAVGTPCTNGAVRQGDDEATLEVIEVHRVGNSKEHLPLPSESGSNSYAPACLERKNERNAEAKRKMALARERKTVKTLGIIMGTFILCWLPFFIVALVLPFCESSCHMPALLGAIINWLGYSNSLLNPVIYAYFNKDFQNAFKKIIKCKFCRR
How it was run: (§1)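 Rat (male Sprague–Dawley) cortex plus hippocampus membranes, washed twice in 50 mM Tris-HCl with 4.0 mM CaCl2 and 5.7 mM ascorbate, pH 7.5, pretreated with 10 μM pargyline. Competition against 2 nM [3H]-8-OH-DPAT with 1–300 nM compound, 5 mg/mL tissue, 37 °C for 10 min, then filtration. Nonspecific binding defined with 10 μM 5-HT. […] Range derived from the standard error of the estimate.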

[2] = molecular target: T1, 5-hydroxytryptamine receptor 1A; experiment: In vitro binding affinity of compound towards 5-hydroxytryptamine 1A receptor was determined using [3H]8-OH-DPAT as radioligand; range=160-430; how it was run: as §1
[3] = molecular target: T1, 5-hydroxytryptamine receptor 1A; experiment: In vitro binding affinity of compound towards 5-hydroxytryptamine 1A receptor was determined using [3H]8-OH-DPAT as radioligand; range=710-980; how it was run: as §1
[4] = molecular target: T1, 5-hydroxytryptamine receptor 1A; experiment: In vitro binding affinity of compound towards 5-hydroxytryptamine 1A receptor was determined using [3H]8-OH-DPAT as radioligand; range=12-14; how it was run: as §1
[5] = molecular target: T1, 5-hydroxytryptamine receptor 1A; experiment: In vitro binding affinity of compound towards 5-hydroxytryptamine 1A receptor was determined using [3H]8-OH-DPAT as radioligand; range=78-140; how it was run: as §1
[6] = molecular target: T1, 5-hydroxytryptamine receptor 1A; experiment: In vitro binding affinity of compound towards 5-hydroxytryptamine 1A receptor was determined using [3H]8-OH-DPAT as radioligand; range=85-130; how it was run: as §1
[7] = molecular target: T1, 5-hydroxytryptamine receptor 1A; experiment: In vitro binding affinity of compound towards 5-hydroxytryptamine 1A receptor was determined using [3H]8-OH-DPAT as radioligand; how it was run: as §1
[8] = molecular target: T1, 5-hydroxytryptamine receptor 1A; experiment: In vitro binding affinity of compound towards 5-hydroxytryptamine 1A receptor was determined using [3H]-8-OH-DPAT as radioligand; range=39-87; how it was run: as §1
[9] = molecular target: T1, 5-hydroxytryptamine receptor 1A; experiment: In vitro binding affinity of compound towards 5-hydroxytryptamine 1A receptor was determined using [3H]-8-OH-DPAT as radioligand; range=21-28; how it was run: as §1
[10] = molecular target: T1, 5-hydroxytryptamine receptor 1A; experiment: In vitro binding affinity of compound towards 5-hydroxytryptamine 1A receptor was determined using [3H]8-OH-DPAT as radioligand; range=20-23; how it was run: as §1
[11] = molecular target: T1, 5-hydroxytryptamine receptor 1A; experiment: In vitro binding affinity of compound towards 5-hydroxytryptamine 1A receptor was determined using [3H]8-OH-DPAT as radioligand; range=184-503; how it was run: as §1
[12] = molecular target: T1, 5-hydroxytryptamine receptor 1A; experiment: In vitro binding affinity of compound towards 5-hydroxytryptamine 1A receptor was determined using [3H]8-OH-DPAT as radioligand; range=19-23
[13] = molecular target: T1, 5-hydroxytryptamine receptor 1A; experiment: In vitro binding affinity of compound towards 5-hydroxytryptamine 1A receptor was determined using [3H]-8-OH-DPAT as radioligand; range=48-77; how it was run: as §1
[14] = molecular target: T1, 5-hydroxytryptamine receptor 1A; experiment: In vitro binding affinity of compound towards 5-hydroxytryptamine 1A receptor was determined using [3H]8-OH-DPAT as radioligand; range=89-280; how it was run: as §1
[15] = molecular target: T1, 5-hydroxytryptamine receptor 1A; experiment: In vitro binding affinity of compound towards 5-hydroxytryptamine 1A receptor was determined using [3H]8-OH-DPAT as radioligand; range=2.7-3.6; how it was run: as §1
[16] = molecular target: T1, 5-hydroxytryptamine receptor 1A; experiment: In vitro binding affinity of compound towards 5-hydroxytryptamine 1A receptor was determined using [3H]8-OH-DPAT as radioligand; range=63-95; how it was run: as §1
[17] = molecular target: T1, 5-hydroxytryptamine receptor 1A; experiment: In vitro binding affinity of compound towards 5-hydroxytryptamine 1A receptor was determined using [3H]8-OH-DPAT as radioligand; range=174-224; how it was run: as §1

Structure (SMILES): CCCN(CCC)[C@@H]1C[C@H]1c1ccccc1OC
Ki [1]: 17 nM

Structure (SMILES): CCCN(CCC)[C@H]1C[C@@H]1c1ccccc1OC
Ki [2]: 230 nM

Structure (SMILES): CCCN(CCC)[C@H]1C[C@@H]1c1cccs1
Ki [3]: 820 nM

Structure (SMILES): CCCN(CCC)[C@@H]1C[C@H]1c1cccs1
Ki [4]: 11 nM

Structure (SMILES): CCCN(CCC)C1CC1c1cccs1 (stereo not given)
Ki [4]: 13 nM

Structure (SMILES): CCCN(CCC)C1CC1c1cc(F)ccc1O (stereo not given)
Ki [5]: 99 nM

Structure (SMILES): CCCN(CCC)C1CC1c1cccc(F)c1 (stereo not given)
Ki [6]: 100 nM

Ki [7]: > 1000 nM
Structure (SMILES): CCCN(CCC)C1CC1c1cc2ccccc2s1 (stereo not given)

Structure (SMILES): CCCN(CCC)[C@@H]1C[C@H]1c1cc(F)ccc1OC
Ki [8]: 60 nM

Structure (SMILES): CCCN(CCC)C1CC1c1ccccc1 (stereo not given)
Ki [9]: 24 nM

Structure (SMILES): CCCN(CCC)C1CC1c1ccccc1Br (stereo not given)
Ki [10]: 22 nM

Structure (SMILES): CCCN(CCC)[C@H]1C[C@@H]1c1cc(F)ccc1O
Ki [11]: 348 nM

Ki [12]: 21 nM
Structure (SMILES): CCCN(CCC)C1CC1c1ccsc1 (stereo not given)

Structure (SMILES): CCCN(CCC)C1CC1c1ccccc1F (stereo not given)
Ki [13]: 59 nM

Structure (SMILES): CCCN(CCC)C1CC1c1ccccc1C(F)(F)F (stereo not given)
Ki [7]: > 1000 nM

Structure (SMILES): CCCN(CCC)C1CC1c1cccc(Cl)c1Cl (stereo not given)
Ki [7]: > 300 nM

Structure (SMILES): CCCN(CCC)C1CC1c1cc(F)ccc1OC (stereo not given)
Ki [14]: 140 nM

Structure (SMILES): CCCN(CCC)[C@@H]1C[C@H]1c1cc(F)ccc1O
Ki [15]: 3.2 nM

Structure (SMILES): CCCN(CCC)C1CC1c1ccc(F)cc1 (stereo not given)
Ki [16]: 76 nM

Structure (SMILES): CCCN(CCC)[C@H]1C[C@@H]1c1cc(F)ccc1OC
Ki [17]: 199 nM
